Measured values published in ChEMBL document CHEMBL6177924, “Synthesis and antifungal evaluation of new azole derivatives containing 1,2,3-triazole” (RSC Med Chem, 2025).
Converted amounts (≈) assume the structure as drawn. The source made the active and inactive calls. The calls are words filed in the database; no cut-off is given here.

Assays:
Candida albicans [1] = experiment: Antifungal activity against drug sensitive Candida albicans SC5314 assessed as inhibition of fungal growth incubated for 24 hrs by CLSI protocol based microdilution method; format: functional
Method in brief: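 Broth microdilution of log-phase C. albicans at 1×10^5 CFU/mL in Sabouraud liquid medium (SDB). Compounds serially diluted 5-fold to final 200-0.064 µg/mL, DMSO below 0.1%. Triplicate wells, 200 µL final volume, with growth, blank and fluconazole controls. Incubated 24 h at 30 °C, OD read at 630 nm; experiment repeated three times.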

Candida albicans [2] = experiment: Antifungal activity against drug resistant Candida albicans SC5314-FR assessed as inhibition of fungal growth incubated for 24 hrs by CLSI protocol based microdilution method; format: functional
Method in brief: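 Fluconazole-resistant strain derived from SC5314 by fluconazole exposure. Log-phase cells at 1×10^5 CFU/mL in SDB. Drug fivefold serial dilutions, 200–0.064 µg/mL final, DMSO <0.1%, triplicate wells, 200 µL. Incubated 30 °C for 24 h and read at OD630. Growth, blank and fluconazole controls included. Run three times.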

Candida albicans [3] = experiment: Induction of morphological changes in Candida albicans assessed as normal cell wall appearance incubated for 16 to 24 hrs by transmission electron microscopic analysis; format: functional, organism-based; conditions: time 16-24 hrs
Method in brief: (§1)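 Cells at 5×10^5 CFU/mL in SDB with drug (0.27, 0.53, 1.06 µg/mL), fluconazole or no drug. Shaken 150 r/min at 30 °C for 16–24 h, pelleted and PBS-washed. Fixed in 3% paraformaldehyde/2.5% glutaraldehyde at 4 °C, post-fixed in 1% OsO4, acetone-dehydrated and Epon-812 embedded. 60–90 nm sections stained with uranyl acetate and lead citrate, imaged by TEM.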

Cell membrane [4] = experiment: Induction of cell membrane permeability in Candida albicans assessed as increase in fluorescence intensity by multifunctional enzymatic assay; format: subcellular
Candida albicans [5] = experiment: Induction of morphological changes in Candida albicans assessed as blurred spacing between cell wall and cell membrane incubated for 16 to 24 hrs by transmission electron microscopic analysis; format: functional, organism-based; conditions: time 16-24 hrs; method in brief: as §1
Cell membrane [6] = experiment: Induction of cell membrane permeability in Candida albicans assessed as increase in red fluorescence incubated for 16 to 24 hrs by PI staining based fluorescence microscopic analysis; format: subcellular; conditions: time 16-24 hrs
Method in brief: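 C. albicans at 1×10^5 CFU/mL in SDB grown with drug (0.27, 0.53, 1.06 µg/mL), fluconazole or no drug at 30 °C, 150 r/min, for 16-24 h. Cells washed and resuspended in PBS at 2×10^6 CFU/mL. Stained with propidium iodide (final 5 µg/mL) 30 min at room temperature in the dark, then washed. Imaged by fluorescence microscopy and fluorescence intensity measured.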

Candida albicans [7] = experiment: Antifungal activity against Candida albicans assessed as inhibition of mycelia formation measured after 4 to 8 hrs by inverted microscopic analysis; format: functional, organism-based; conditions: time 4-8 hrs
Method in brief: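 Hyphae induced in SD + 10% FBS or in Spider medium, log-phase cells at 1×10^5 CFU/mL. Drug at 0.27, 0.53 or 1.06 µg/mL, with fluconazole and drug-free controls, 1 mL per well in 24-well plates, triplicate. […], and mycelium formation viewed and photographed by inverted microscope at 4 and 8 h.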

Candida albicans [8] = experiment: Antibiofilm activity in Candida albicans SC5314 assessed as decrease in number of mycelia measured after 24 hrs by inverted microscopic analysis; format: functional, organism-based
Method in brief: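 Log-phase cells at 1×10^5 CFU/mL in RPMI1640 + 10% FBS allowed to adhere 90 min at 30 °C in 24-well plates. Excess medium removed, then 1 mL medium with or without drug (0.27, 0.53, 1.06 µg/mL; fluconazole group) added for 24 h at 30 °C. Crystal violet stain 30 min, PBS washes ×3, biofilm viewed by inverted microscope.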

Candida albicans [9] = experiment: Induction of morphological changes in Candida albicans assessed as loose distribution of cytoplasm incubated for 16 to 24 hrs by transmission electron microscopic analysis; format: functional, organism-based; conditions: time 16-24 hrs; method in brief: as §1
16HBE14o- = experiment: Cytotoxicity against human 16HBE14o- cells assessed as reduction in cell viability 0.032 to 100 microg/ml incubated for 48 hrs by CCK8 assay; format: toxicity, cell-based; conditions: dose 0.032-100 µg/ml
Method in brief: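 16HBE cells seeded in RPMI1640 + 10% FBS + 1% antibiotics and attached 24 h at 37 °C. Medium replaced with drug in fivefold dilutions from 100 µg/mL, with fluconazole, growth and blank controls. Incubated 48 h, then CCK8 reagent added and plates incubated for viability read-out.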

Candida albicans [10] = experiment: Induction of morphological changes in Candida albicans assessed as absence of intracellular substance incubated for 16 to 24 hrs by transmission electron microscopic analysis; format: functional, organism-based; conditions: time 16-24 hrs; method in brief: as §1
Candida albicans [11] = experiment: Antifungal activity against Candida albicans SC5314 assessed as inhibition of fungal growth measured up to 48 hrs by time-killing curve analysis; format: functional, organism-based
Method in brief: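 Log-phase cells at 1×10^5 CFU/mL in SDB, 10 mL per group. Drug at 0.27, 0.53 or 1.06 µg/mL, plus fluconazole and untreated controls. Shaken 150 r/min at 30 °C. Samples taken at 0, 4, 8, 12, 24, 36 and 48 h and read at A630, triplicate wells. Absorbance plotted against time.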

| SMILES | MIC50 (Candida albicans [1]) [µg/mL] | MIC50 (Candida albicans [2]) [µg/mL] | also measured |
| --- | --- | --- | --- |
| Clc1ccc(C(Cn2ccnc2)OCc2cn(Cc3ccc(Br)cc3)nn2)c(Cl)c1 (stereo unspecified) | 1.33 (≈ 2.62 µM) | 9.03 (≈ 17.8 µM) |  |
| O=C(Cn1cc(COC(Cn2ccnc2)c2ccc(Cl)cc2Cl)nn1)c1ccc(F)cc1 (stereo unspecified) | 1.17 (≈ 2.47 µM) | 15.9 (≈ 33.6 µM) |  |
| COC(=O)/C=C/c1ccc(Cn2cc(COC(Cn3ccnc3)c3ccc(Cl)cc3Cl)nn2)cc1 (stereo unspecified) | 16.5 (≈ 32.2 µM) | 17.8 (≈ 34.8 µM) |  |
| O=[N+]([O-])c1ccc(Cn2cc(COC(Cn3ccnc3)c3ccc(Cl)cc3Cl)nn2)cc1 (stereo unspecified) | 21.6 (≈ 45.6 µM) | 72.4 (≈ 153 µM) |  |
| C=CCn1cc(COC(Cn2ccnc2)c2ccc(Cl)cc2Cl)nn1 (stereo unspecified) | 29.4 (≈ 77.8 µM) | 77.9 (≈ 206 µM) |  |
| Clc1ccc(C(Cn2ccnc2)OCc2cn(Cc3ccccc3)nn2)c(Cl)c1 (stereo unspecified) | 6.63 (≈ 15.5 µM) | 21.5 (≈ 50.2 µM) |  |
| O=C(Cn1cc(COC(Cn2ccnc2)c2ccc(Cl)cc2Cl)nn1)c1ccc(F)cc1F (stereo unspecified) | 0.69 (≈ 1.4 µM) | 19.3 (≈ 39.2 µM) |  |
| Clc1ccc(C(Cn2ccnc2)OCc2cn(Cc3ccc4ccccc4c3)nn2)c(Cl)c1 (stereo unspecified) | 1.57 (≈ 3.28 µM) | 4.57 (≈ 9.55 µM) |  |
| Fc1ccc(Cn2cc(COC(Cn3ccnc3)c3ccc(Cl)cc3Cl)nn2)cc1F (stereo unspecified) | 11.4 (≈ 24.7 µM) | 21.4 (≈ 46 µM) |  |
| COc1ccc(C(=O)Cn2cc(COC(Cn3ccnc3)c3ccc(Cl)cc3Cl)nn2)cc1OC (stereo unspecified) | 16.6 (≈ 32.2 µM) | 58.6 (≈ 113 µM) |  |
| CC(=O)Cn1cc(COC(Cn2ccnc2)c2ccc(Cl)cc2Cl)nn1 (stereo unspecified) | 90.8 (≈ 230 µM) | > 200 |  |
| Cc1ccc(C(=O)Cn2cc(COC(Cn3ccnc3)c3ccc(Cl)cc3Cl)nn2)cc1 (stereo unspecified) | 3.34 (≈ 7.1 µM) | 26.2 (≈ 55.6 µM) |  |
| N#Cc1ccc(Cn2cc(COC(Cn3ccnc3)c3ccc(Cl)cc3Cl)nn2)cc1 (stereo unspecified) | 26.1 (≈ 57.6 µM) | 93.2 (≈ 206 µM) |  |
| O=C(Cn1cc(COC(Cn2ccnc2)c2ccc(Cl)cc2Cl)nn1)c1ccccc1 (stereo unspecified) | 1.61 (≈ 3.53 µM) | 23.4 (≈ 51.3 µM) |  |
| ClCCn1cc(COC(Cn2ccnc2)c2ccc(Cl)cc2Cl)nn1 (stereo unspecified) | 1.2 (≈ 2.99 µM) | 14.1 (≈ 35.3 µM) |  |
| O=C(Cn1cc(COC(Cn2ccnc2)c2ccc(Cl)cc2Cl)nn1)c1ccc(Br)cc1 (stereo unspecified) | 0.51 (≈ 0.953 µM) | 9.83 (≈ 18.4 µM) |  |
| FC(F)(F)c1ccc(Cn2cc(COC(Cn3ccnc3)c3ccc(Cl)cc3Cl)nn2)cc1 (stereo unspecified) | 9.77 (≈ 19.7 µM) | 15 (≈ 30.1 µM) |  |
| Clc1ccc(C(Cn2ccnc2)OCc2cn(C/C=C/c3ccccc3)nn2)c(Cl)c1 (stereo unspecified) | 1.57 (≈ 3.46 µM) | 11.5 (≈ 25.2 µM) |  |
| COC(=O)Cn1cc(COC(Cn2ccnc2)c2ccc(Cl)cc2Cl)nn1 (stereo unspecified) | 1.62 (≈ 3.95 µM) | > 200 |  |
| O=C(Cn1cc(COC(Cn2ccnc2)c2ccc(Cl)cc2Cl)nn1)c1ccccc1Cl (stereo unspecified) | 4.71 (≈ 9.6 µM) | 24.1 (≈ 49 µM) |  |
| OC(Cn1cncn1)(Cn1cncn1)c1ccc(F)cc1F [FLUCONAZOLE] | 1.52 (≈ 4.96 µM) | > 200 | Activity (Candida albicans [3]): Active; Activity (Cell membrane [4]): Active; Activity (Candida albicans [5]): Active; Activity (Cell membrane [6]): Active; Small Amount Of Red Fluorescence Observed; Activity (Candida albicans [7]): Active; Activity (Candida albicans [8]): Active; Activity (Candida albicans [9]): Active; Activity (16HBE14o-): Non-toxic; Activity (Candida albicans [10]): Active; Activity (Candida albicans [11]): Active |
| O=C(Cn1cc(COC(Cn2ccnc2)c2ccc(Cl)cc2Cl)nn1)c1ccc(Cl)cc1Cl (stereo unspecified) | 8.72 (≈ 16.6 µM) | 19.9 (≈ 37.9 µM) |  |
| Clc1ccc(Cn2cc(COC(Cn3ccnc3)c3ccc(Cl)cc3Cl)nn2)cc1 (stereo unspecified) | 1.78 (≈ 3.85 µM) | 11 (≈ 23.7 µM) |  |
